Data as given in ChEMBL document CHEMBL4118025, “ent-Abietane and Tigliane Diterpenoids from the Roots of Euphorbia fischeriana and Their Inhibitory Effects against Mycobacterium smegmatis” (2017).
Values after ≈ are worked out from the molar mass of the structure shown.

The compounds below were run on Mycolicibacterium smegmatis (assay: Antimycobacterial activity against Mycobacterium smegmatis after 24 hrs by microplate alamar blue assay).
Format: functional
Method in brief: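 Alamar blue viability read-out in 96-well microplates, following an earlier described method; test materials dissolved in DMSO at an initial 0.4 mg/mL; kanamycin positive control at 0.1 mg/mL; M. smegmatis strain preincubated 48 h before incubation with test materials.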

`CC(=O)O[C@@]12C[C@@H](C)[C@@]3(O)[C@@H](C=C(C(=O)O)C[C@]4(O)C(=O)C(C)=C[C@@H]34)[C@@H]1C2(C)C` and `CC(=O)O[C@@]12C[C@@H](C)[C@@]3(O)[C@@H](C=C(C=O)C[C@]4(O)C(=O)C(C)=C[C@@H]34)[C@@H]1C2(C)C` cannot be ordered by MIC: greater than 400 µg/mL for the first, greater than 400 µg/mL for the second.

`CC(=O)O[C@@]12C[C@](C)(O)[C@H]3[C@@H](C=C(CO)C[C@]4(O)C(=O)C(C)=C[C@@H]34)[C@@H]1C2(C)C` and `CC(=O)O[C@@]12C[C@@H](C)[C@@]3(O)[C@@H](C=C(CO)C[C@]4(O)C(=O)C(C)=C[C@@H]34)[C@@H]1C2(C)C` [PROSTRATIN] cannot be ordered by MIC: greater than 400 µg/mL for the first, greater than 400 µg/mL for the second.

First: NC[C@H]1O[C@H](O[C@H]2[C@H](O)[C@@H](O[C@H]3O[C@H](CO)[C@@H](O)[C@H](N)[C@H]3O)[C@H](N)C[C@@H]2N)[C@H](O)[C@@H](O)[C@@H]1O [KANAMYCIN]
Second: CC(=O)O[C@@]12C[C@@H](C)[C@@]3(O)[C@@H](C=C(CO[C@@H]4O[C@H](CO)[C@@H](O)[C@H](O)[C@H]4O)C[C@]4(O)C(=O)C(C)=C[C@@H]34)[C@@H]1C2(C)C [FISCHEROSIDES A]
The MIC of the first is lower: 10 µg/mL (≈ 20.6 µM) for the first, greater than 400 µg/mL for the second.

Going from `CC1(C)CCC[C@]2(C)[C@@H]1CC[C@@]13O[C@@H]1C1=C(CO)C(=O)O[C@]14O[C@@H]4[C@@H]23` to `CC1(C)CCC[C@]2(C)[C@@H]1CC[C@@]13O[C@@H]1C1=C(CO)C(=O)OC1=C[C@@H]23`, the MIC rises from 1.5 µg/mL (≈ 4.33 µM) to 100 µg/mL (≈ 303 µM) (67-fold).

`CC1=C2C(=C[C@H]3[C@]4(C)CCCC(C)(C)[C@H]4CC[C@]34O[C@H]24)OC1=O` and `CC1(C)CCC[C@]2(C)[C@@H]1CC[C@]1(O)[C@H](O)C3=C(CO)C(=O)OC3=C[C@@H]21` cannot be ordered by MIC: greater than 400 µg/mL for the first, greater than 400 µg/mL for the second.

`CC(=O)O[C@@]12[C@H](O)[C@@H](C)[C@@]3(O)[C@@H](C=C(CO)C[C@]4(O)C(=O)C(C)=C[C@@H]34)[C@@H]1C2(C)C` and `CC1=C[C@H]2[C@@]3(O)[C@H](C)CC(=O)[C@@H](C(C)C)[C@@H]3C=C(CO)C[C@]2(O)C1=O` cannot be ordered by MIC: greater than 400 µg/mL for the first, greater than 400 µg/mL for the second.

Compared with `CC1=C2C=C3[C@@H](O)C[C@@H]4C(C)(C)CCC[C@@]4(C)[C@@H]3[C@@H](O)[C@@]2(O)OC1=O`, `CC1(C)CCC[C@]2(C)[C@@H]1C[C@H](O)C1=CC3=C(CO)C(=O)O[C@]3(O)[C@H](O)[C@H]12` is higher in MIC: 400 µg/mL (≈ 1150 µM) for the first, greater than 400 µg/mL for the second.

Going from `CC1=C2[C@@H](OC1=O)C(=O)[C@H]1[C@]3(C)CCCC(C)(C)[C@H]3CC[C@@]1(O)[C@H]2O` to `CC1=C2[C@@H](O)[C@@]3(O)CC[C@@H]4C(C)(C)CCC[C@@]4(C)[C@@H]3[C@@H](O)[C@H]2OC1=O`, the MIC rises from 300 µg/mL (≈ 861 µM) to greater than 400 µg/mL.

`CC1(C)C(=O)CC[C@]2(C)[C@@H]1C[C@H](O)C1=CC3=C(CO)C(=O)O[C@@H]3[C@@H](O)[C@H]12` and `CC1(C)C(=O)CC[C@]2(C)[C@@H]1CCC1=CC3=C(CO)C(=O)O[C@@H]3[C@@H](O)[C@H]12` cannot be ordered by MIC: greater than 400 µg/mL for the first, greater than 400 µg/mL for the second.

Compared with `CC1(C)CCC[C@]2(C)[C@@H]1CCC1=CC3=C(CO)C(=O)O[C@]3(O)[C@H](O)[C@H]12`, `CC(=O)O[C@@]12C[C@@H](C)[C@@]3(O)[C@@H](C=C(CO[C@@H]4O[C@H](CO)[C@@H](OC(=O)c5cc(O)c(O)c(O)c5)[C@H](O)[C@H]4O)C[C@]4(O)C(=O)C(C)=C[C@@H]34)[C@@H]1C2(C)C` is higher in MIC: 200 µg/mL (≈ 574 µM) for the first, greater than 400 µg/mL for the second.

`CC(=O)O[C@@]12C[C@@H](C)[C@@]3(O)[C@@H](C=C(CO[C@@H]4O[C@H](CO)[C@@H](O)[C@H](OC(=O)c5cc(O)c(O)c(O)c5)[C@H]4O)C[C@]4(O)C(=O)C(C)=C[C@@H]34)[C@@H]1C2(C)C` gave an MIC greater than 400 µg/mL.
